Source: PubChem
An excerpt weighted towards active compounds, which were near 2% of everything screened.
14-3-3 Bad inh: disrupts binding of bovine 14-3-3 zeta to phospho-Bad peptide | P63103 | TR-FRET 14-3-3zeta/Dy647-pBad peptide displacement, 1 h | inhibition, % at 21.7 µM | 220,000 tested, 0.71% active;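 active = inhibition above about 70%, limit read from the data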
Hck-Nef inh: inhibitors of human Hck kinase activated by Nef | P08631 | Recombinant Hck-YEEI plus Nef, Z-Lyte FRET kinase assay | inhibition, % at 20 µM | 220,000 tested, 0.68% active;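 active = Hck-Nef kinase inhibition above about 50%, limit read from the data; inactive = inhibition below that limit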
NCF1 inh: p47phox (human) inhibition. P14598. p47phox/p22phox peptide binding, fluorescence polarization, 2 h. inhibition, % at 24.7 µM. 220,000 tested, 0.53% active
Diaphorase act: counter-screen for diaphorase-based assays: diaphorase activators and chemical reducers; Diaphorase/resazurin coupled assay, resorufin fluorescence, 16 min; active compounds read high; 1 = vehicle wells, 0 = NADH-free wells; activation factor at 20 µM; 190,000 tested, 0.005% active; AID 1229;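 active = diaphorase activity raised at least twofold by the compound at 20 µM; inactive = activation factor below 2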
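test system = bacterial diaphorase enzyme (C. kluyveri) | quantity = enzyme 0.07 U/mL final | reagent = NADH substrate 0.114 mM plus resazurin dye 0.1 mM, final | incubation = 16 min enzyme reaction, ambient temperature | buffer or medium = HEPES pH 7.4 buffer with MgCl2 and Tween 20 | signal = fluorescence of resorufin, 544 nm excitation, 590 nm emission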
eIF4E 4G PPI: blocks eIF4E binding to eIF4G; 220,000 tested, 0.37% active; TR-FRET eIF4E-eIF4GI(517-606) binding, 2 h; P63073+Q04637; inhibition, % at 21.7 µM
Of the large screens only hits and unclear results are named; the others gave an inactive call; [ ] = another dose, or the depositor's remark.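 Rule for the calls, unless noted: active = inhibition above about 30% (limit read from the data); inactive = the rest.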

Oc1[nH]c(=S)sc1/C=C1\C(c2ccccc2)=Nc2ccccc21	NCF1 inh 32.4
NC(=S)NNC(=O)c1cccc(Cl)c1	none (no result: Diaphorase act)
O=C(COC(=O)c1cccnc1Cl)NCCC1=CCCCC1	none
O=C(NCc1ccccc1Cl)C1CCN(c2cnccn2)CC1	none
N#Cc1cc(C(=O)Cc2ccccc2)c[nH]1	none
CC/C(=C/c1sc2ccc(C)cc2[n+]1CCCS(=O)(=O)[O-])SC	none
Cc1ccc(N2NC(=O)/C(=C/c3ccc(-c4ccc(Cl)c(C(=O)O)c4)o3)C2=O)cc1	none
Cc1ccc(CN=C(Nc2ccccc2)NC2CCCCC2)cc1	none
O=C(/C=N/O)Nc1ccc(F)cc1	eIF4E 4G PPI 53
Cn1c(-c2cnn(-c3ccccc3)c2-n2cccc2)n[nH]c1=S	none
Cc1cccc(N2CCN(Cc3ccoc3)CC2)c1C	14-3-3 Bad inh 73.7
Cc1ccc(-n2nc(C)c(/C=N/n3c(C)n[nH]c3=S)c2Cl)cc1	none
O=C1CC(c2ccccc2)Oc2cc(O)cc(O)c21 (configuration not stated)	eIF4E 4G PPI 96 (no result: Diaphorase act)
COc1ccc(C(=O)Nc2ccccc2C(N)=O)cc1	eIF4E 4G PPI 100.3[fluorescence artefact?]
Oc1ccc(NCc2ccccc2OCc2ccccc2F)cc1	none
CN1CCN(c2ccc(CNS(=O)(=O)Cc3cccc(C(F)(F)F)c3)cc2)CC1	none (no result: Diaphorase act)
Cc1ccc2nc(NC(=O)c3ccc(-c4nc5ccccc5s4)s3)sc2c1	14-3-3 Bad inh 82.7[fluorescence artefact?]
CC1(C)C(c2ccccc2)=NC(c2ccc(Br)cc2)N1O (configuration not stated)	none
Fc1cccc(NCc2ccoc2)c1	14-3-3 Bad inh 82.5
COc1cccc(N=c2oc3c(C)ncc(CO)c3cc2C(=O)Nc2ccccc2OC)c1	14-3-3 Bad inh 91[fluorescence artefact?]
CCCN1CCC(=NNC(=O)c2ccc(Br)o2)CC1	eIF4E 4G PPI 39
Cc1ccc2nc(C)cc(Nc3ccc([N+](=O)[O-])cc3)c2c1	14-3-3 Bad inh 77
COc1ccc2cc(C3CC(c4ccco4)=NN3S(C)(=O)=O)c(Cl)nc2c1 (configuration not stated)	none (no result: Diaphorase act)
CN(C)CCOC(=O)c1ccc2c(c1)S(=O)(=O)c1ccccc1C2=O	eIF4E 4G PPI 35.0 (no result: Diaphorase act)
COc1ccc(/C=C/C2=CC(C)(C)NC(=S)N2)cc1	none
Cc1ccc(CNS(=O)(=O)c2ccc(C(F)(F)F)cc2)n1C	none (no result: Diaphorase act)
CCOc1cc(N2CCOCC2)c(OCC)cc1NC(=O)Cc1ccc(OC)c(OC)c1	none
COc1ccc(-c2cc(C(=O)Nc3c(C)n(C)n(-c4ccccc4)c3=O)no2)cc1OC	none
CC(=O)N(C1=C(N2CCOCC2)C(=O)c2ccccc2C1=O)c1ccc(C(=O)O)cc1	eIF4E 4G PPI 35.8 (no result: Diaphorase act)
CC(C)(C)NC(=O)C1CCN(S(=O)(=O)c2cccc(C(F)(F)F)c2)CC1	none
O=C(CCCOc1ccc(Cl)cc1Cl)N/N=C/c1ccccc1	NCF1 inh 51
Cc1cc(C(C)(C)C)ccc1OCCCCN1CCCC1	none
CC1(OC(=O)C2CCCC2)C(=O)C=C2C=C(c3ccsc3)N(CCCCO)C=C2C1=O (configuration not stated)	NCF1 inh 30.2 (no result: Diaphorase act)
CCOc1ccc(CCN2C(=O)C(=O)N([C@H](CCCN(C)Cc3ccccc3)CNCc3ccccc3)C[C@@H]2C(C)C)cc1	none (no result: Diaphorase act)
Clc1ccc2oc(-c3cccnc3NCc3ccccc3)nc2c1	Hck-Nef inh 90
C#CCOCCOCCOCCNc1nc(N2CCN(C(=O)[C@H](CCCCN)n3cc([C@@H](N)CO)nn3)CC2)nc(N2CCN(C(=O)[C@H](Cc3cc4ccccc4[nH]3)n3cc([C@@H](N)Cc4ccc(O)cc4)nn3)CC2)n1	NCF1 inh 39
Cc1ccc(C(=O)COC(=O)c2ccc(-c3cnc4ccccc4n3)cc2)cc1C	none
CCOC(=O)Cc1nnc(NC(=O)CSc2nc3ccccc3[nH]2)s1	none (no result: Diaphorase act)
CC(NC(=O)c1ccc(Cn2cc([N+](=O)[O-])cn2)o1)c1ccccc1 (configuration not stated)	eIF4E 4G PPI 36[fluorescence artefact?]
COc1ccc2cc3c(N)nn(C(=O)c4ccc(Cl)c([N+](=O)[O-])c4)c3nc2c1	14-3-3 Bad inh 73.8[fluorescence artefact?]
O=S(=O)(c1ccccc1F)N1CCN(Cc2nc3ccccc3[nH]2)CC1	14-3-3 Bad inh 81.7
COc1cccc(CC2(CO)CCN(Cc3ccc4cccc(F)c4n3)CC2)c1	14-3-3 Bad inh 90
O=C(CN1CCNCC1)NCCSc1ccc(Cl)cc1	none
O=C(Nc1cccnc1)c1ccco1	none
Cc1ccc(-c2nc3cc(Cl)ccc3o2)cc1	none
Cc1cc2cc3c(cc2nc1SCC(=O)O)OCCO3	none
COC(=O)c1cc(=O)n2c(sc3ccccc32)c1C#N	none (no result: Diaphorase act)
O=C(NCC1CCCO1)C1CCCCN1S(=O)(=O)c1ccc(F)cc1 (configuration not stated)	NCF1 inh 36.0 (no result: 14-3-3 Bad inh, eIF4E 4G PPI)
CC(C)C1=Nc2cccc3cccc(c23)N1	NCF1 inh 150.3
COCCn1c(-c2ccco2)nc2nc3ccccc3nc21	Hck-Nef inh 120
FC(F)(F)c1ccc(N2CCOCC2)c(NC2=NCCCCC2)c1	14-3-3 Bad inh 82
CC(=O)CSc1nnc(C(F)(F)F)n1C	none (no result: Diaphorase act)
C#CCOCCOCCOCCNc1nc(N2CCN(C(=O)[C@H](C)n3cc(CCCN=C(N)N)nn3)CC2)nc(N2CCN(C(=O)[C@H](CCCCN)n3cc(CCCC)nn3)CC2)n1	14-3-3 Bad inh 89
Cc1cc(C(=O)N2CCN(C/C=C/c3ccccc3)CC2)cs1	NCF1 inh 54.3
CN1CCc2nc3sc(C(=O)C45CC6CC(CC(C6)C4)C5)c(N)c3cc2C1	14-3-3 Bad inh 81[fluorescence artefact?], NCF1 inh 48
CCOC(=O)C1(CCC(C)C)CC(CSc2nc3ccccc3[nH]2)OC1=O (configuration not stated)	none
Cc1cc(C)cc(OCC(=O)N(Cc2ccc(N(C)C)cc2)C2CCS(=O)(=O)C2)c1 (configuration not stated)	none (no result: Diaphorase act)
CCCCCCc1cc2cc(C(=O)Nc3cccc(OC)c3)c(=O)oc2cc1O	Hck-Nef inh 53
O=C1CC(c2ccc(O)cc2)Oc2cc(O)cc(O)c21 (configuration not stated)	none
CCC(C)Nc1nc(N)c([N+](=O)[O-])c(Nc2ccccc2OC)n1 (configuration not stated)	none (no result: Diaphorase act)
